# Measured values published in PubChem BioAssay.
# Activity calls are given as the source filed them.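 The calls were made as follows, unless noted: active = fluorescence slope after compound addition differing from the mean of all tested samples at 99.7% confidence, mostly higher but some lower; inactive = the rest.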
# Assays:
# [1] = inhibitors of TNFa-induced NFkB p65 translocation, primary screen, imaging, HUVEC, MLSMR starter and 10KST1 sets (AID 438;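 active = inhibition above 20% together with a positive visual image hit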;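 also: compound added about 3h40 before a 20 min TNFalpha stimulation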;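 as to inhibition: signal is the nuclear over cytoplasmic p65 intensity ratio per well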); conditions: HUVEC TNFa-induced p65 nuclear translocation; cell count: measured here: nuclei count (cytotoxicity indicator), at 2.08 µM; inhibition: at 2 µM, stronger effect = higher value, 0% TNFa-plus-vehicle, 100% no-TNFa wells
# [2] = inhibitors of mutant huntingtin aggregation, primary screen, imaging, exon1htt(103Q)mCFP cells, high-content imaging (AID 483;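 active = visual image review flags a hit and inhibition of aggregation exceeds 20%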;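 also: compound exposure lasted 3 days before fixation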;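 as to nuclei count: percent of the per-plate median nuclei count of sample wells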); conditions: exon1htt(103Q)mCFP cell line, aggregate imaging, at 2 µM; inhibition of aggregation: stronger effect = higher value; nuclei count: measured here: cell count, toxicity
# [3] = inhibitors of E-selectin induction by TNFa, primary screen, imaging, HUVEC, immunofluorescence, MLSMR starter and 10KST1 sets (AID 487;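 active = visually confirmed hit in the image check and inhibition above 20%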;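 as to inhibition: signal is fraction of cell area covered by stained E-selectin grains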;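 as to nuclei count: 100% = median nuclei count of all wells on the same plate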); conditions: HUVEC TNFalpha-induced E-selectin immunofluorescence imaging, at 2 µM; inhibition: stronger effect = higher value; nuclei count: measured here: cell number, toxicity
# [4] = target: Voltage-gated potassium channel subunit beta-2 (Rattus norvegicus) (UniProt P62483); experiment: KvBeta enzyme negative modulators, primary screen, biochemical, NADPH fluorescence (AID 622;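 active = fluorescence slope higher than the sample average by over 3 SD, cut at about -0.22 in these data, passing the limit was not always enough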;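 also: slope of raw intensity against log time taken from 70 to 1610 s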); conditions: recombinant KvBeta, 4-cyanobenzaldehyde reduction, at 10 µM, stronger effect = higher value
# Voltage-gated potassium channel subunit beta-2 (Rattus norvegicus), sequence (P62483 whole entry, looked up): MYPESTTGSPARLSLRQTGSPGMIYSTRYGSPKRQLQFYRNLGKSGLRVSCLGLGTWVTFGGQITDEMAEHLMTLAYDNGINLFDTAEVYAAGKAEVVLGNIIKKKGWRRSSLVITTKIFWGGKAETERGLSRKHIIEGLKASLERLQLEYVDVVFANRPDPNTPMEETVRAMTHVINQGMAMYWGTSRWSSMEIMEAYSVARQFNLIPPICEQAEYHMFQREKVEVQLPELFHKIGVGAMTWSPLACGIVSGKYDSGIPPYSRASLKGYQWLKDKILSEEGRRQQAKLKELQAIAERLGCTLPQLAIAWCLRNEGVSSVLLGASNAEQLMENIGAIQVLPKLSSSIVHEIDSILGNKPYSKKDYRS
# [5] = target: Voltage-gated potassium channel subunit beta-2 (Rattus norvegicus) (UniProt P62483); experiment: KvBeta positive modulators, primary screen, biochemical, NADPH fluorescence (AID 623;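 active = NADPH fluorescence slope more negative than the mean of all samples by about 3 SD, 99.7% confidence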;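 also: fluorescence intensity change per second fitted from 20 to 320 s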); conditions: Recombinant KvBeta, NADPH fluorescence decrease slope, 10 min; at 10 µM; stronger effect = lower value
# [6] = target: Muscarinic acetylcholine receptor M4 (Homo sapiens) (UniProt P08173); experiment: compounds altering M4/GIRK thallium flux, either direction, primary screen, M4 allosteric agonist project, cell-based, HEK293 M4/GIRK, BTC-AM (AID 625); conditions: at 10 µM, actives lie on both sides;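 also: thallium influx through GIRK channels coupled to M4 in HEK293 cells with BTC-AM dye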
# Muscarinic acetylcholine receptor M4 (Homo sapiens), sequence (P08173 whole entry, looked up): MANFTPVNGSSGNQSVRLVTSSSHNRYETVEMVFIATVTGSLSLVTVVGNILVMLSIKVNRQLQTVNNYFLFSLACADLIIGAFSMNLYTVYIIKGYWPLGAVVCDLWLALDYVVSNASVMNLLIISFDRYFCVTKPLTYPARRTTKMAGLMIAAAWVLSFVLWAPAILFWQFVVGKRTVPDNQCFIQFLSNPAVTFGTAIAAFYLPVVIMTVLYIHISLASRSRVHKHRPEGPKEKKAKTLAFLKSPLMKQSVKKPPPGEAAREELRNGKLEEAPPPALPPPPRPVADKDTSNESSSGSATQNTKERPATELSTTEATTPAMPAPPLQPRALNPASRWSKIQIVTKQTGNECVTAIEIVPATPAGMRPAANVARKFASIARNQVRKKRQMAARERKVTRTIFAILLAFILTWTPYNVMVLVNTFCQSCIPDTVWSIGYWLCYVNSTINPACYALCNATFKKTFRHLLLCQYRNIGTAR
# How it was run: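 Material: M4/GIRK1/GIRK2 stable HEK293 cell line. Medium: pH 7.3 thallium assay buffer. Dosing: single compound concentration, 10 µM final. Schedule: 1 h dye loading, 2 min kinetic read. Measured by: kinetic fluorescence with BTC-AM dye. Read-out: post-addition slope, 15–24 s, of baseline-normalized fluorescence. Benchmarks: carbachol and DMSO controls.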
# [7] = inhibitors of Sendai virus-induced IRF3 signaling, primary screen, TLR/RLR signaling modifier project, cell-based, Sendai virus stimulus, luciferase, 10K MLSCN set (AID 602276;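 active = inhibition at or above 50% at 10 µM; inactive = inhibition below 50%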;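 also: firefly luciferase from ISG56 promoter only with Renilla not read in this screen; 0% = Sendai virus plus DMSO and 100% = medium plus DMSO without virus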); conditions: HEK293 RL24 IRF3 luciferase reporter, at 10 µM, stronger effect = higher value
# [8] = inhibitors of poly I:C-induced TLR3 signaling, primary screen, cell-based, poly I:C stimulus, luciferase, 10K MLSCN set (AID 602277;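 active = inhibition of the reporter signal at or above 50%; inactive = inhibition below 50%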); conditions: HEK293-TLR3 RL24 IRF3 luciferase reporter, at 10 µM, stronger effect = higher value
Structure (SMILES),cell count [1],inhibition [1],inhibition of aggregation [2],nuclei count [2],inhibition [3],nuclei count [3],fluorescence slope [4],NADPH fluorescence slope [5],fluorescence slope [6],inhibition [7],inhibition [8]
Cc1nnc(SCC(=O)NC(C)(C)C)n1CCc1ccccc1,677,2.8% (inactive),-3.9% (inactive),109%,-20.1% (inactive),135%,-0.512 (inactive),-4.5e-05 (inactive),0.00442 (inactive),11.7% (inactive),8.89% (inactive)
COc1ccc(CN2C(=O)C(O)(CC(=O)c3c(C)n[nH]c3C)c3ccccc32)cc1OC (stereo not drawn),264,-12.6% (inactive),-2.3% (inactive),92.8%,-27.7% (inactive),97.3%,-0.481 (inactive),-4.5e-05 (inactive),0.00507 (inactive),15.2% (inactive),9.8% (inactive)
CCOc1ncccc1C(=O)Nc1ccc2c(C)cc(=O)oc2c1,585,5.8% (inactive),10% (inactive),92.5%,-26.9% (inactive),96.9%,-0.535 (inactive),-3.1e-05 (inactive),0.00712 (inactive),10.1% (inactive),4.34% (inactive)
CCCn1c(N2CCN(CC(=O)Nc3ccc4c(c3)OCCO4)CC2)nc2ccccc21,411,-11% (inactive),1.8% (inactive),103%,-98.9% (inactive),74.4%,-0.526 (inactive),-0.000207 (inactive),0.00376 (inactive),4.25% (inactive),20.1% (inactive)
CCCn1c(=N)n(CCOc2ccc(OC)cc2)c2ccccc21,665,21.3% (inactive),5.9% (inactive),92.6%,15.1% (inactive),139%,-0.466 (inactive),-4.2e-05 (inactive),0.00387 (inactive),20.2% (inactive),15.4% (inactive)
CC1(c2ccc(OC(F)F)cc2)NC(=O)N(CC(=O)Nc2ccc3c(c2)OCO3)C1=O (stereo not drawn),404,-6.6% (inactive),-11.2% (inactive),109%,-7.1% (inactive),107%,-0.576 (inactive),-6.3e-05 (inactive),0.00647 (inactive),-3.26% (inactive),2.25% (inactive)
O=C(CCC(=O)N1CCN(S(=O)(=O)c2ccccc2)CC1)c1cccs1,633,-1.3% (inactive),-22.1% (inactive),102%,-176% (inactive),153%,-0.568 (inactive),-7e-05 (inactive),0.00592 (inactive),-5.43% (inactive),-3.56% (inactive)
CC(C(=O)NCc1cccnc1)N1C(=O)c2ccccc2C1=O (stereo not drawn),783,5.5% (inactive),3.6% (inactive),105%,-39.6% (inactive),132%,-0.607 (inactive),1.7e-05 (inactive),0.00555 (inactive),-0.398% (inactive),10.3% (inactive)
COC(=O)c1nc2n(n1)C(c1ccc(OC)c(OC)c1)C(C(=O)OC1CCCCC1)=C(C)N2 (stereo not drawn),603,-14.8% (inactive),-3.4% (inactive),99.2%,26.7% (inactive),89.6%,-0.315 (inactive),-5.5e-05 (inactive),0.00696 (inactive),4.26% (inactive),12.6% (inactive)
CCOc1ccc(OCC)c2sc(C)nc12,339,2.4% (inactive),8.2% (inactive),102%,1% (inactive),106%,-0.591 (inactive),-5.9e-05 (inactive),0.00571 (inactive),12.4% (inactive),-8.47% (inactive)
COc1cccc2c(=O)c3c(cnn3C)n(C)c12,279,16.3% (inactive),-31.5% (inactive),52.8%,-37.2% (inactive),111%,-0.412 (inactive),3.1e-05 (inactive),0.00385 (inactive),-10.8% (inactive),-29.4% (inactive)
CCCOc1ccc(C2c3c(oc4ccccc4c3=O)C(=O)N2CCCN2CCOCC2)cc1 (stereo not drawn),559,16.8% (inactive),26.2% (inactive),100%,-18.5% (inactive),101%,-0.413 (inactive),-1.1e-05 (inactive),0.00521 (inactive),11.7% (inactive),21.3% (inactive)
COC(=O)Cn1cnc2c(nnn2-c2ccc(C)cc2)c1=O,257,8.9% (inactive),-6.9% (inactive),100%,-78.1% (inactive),106%,-0.287 (inactive),-3.1e-05 (inactive),0.00635 (inactive),-7.22% (inactive),1.35% (inactive)
COc1ccc(C)cc1-n1nnnc1SCC(=O)NC(=O)NCc1ccco1,180,-9.6% (inactive),25% (inactive),65.2%,8.9% (inactive),90.6%,-0.57 (inactive),-1.3e-05 (inactive),0.00596 (inactive),16.7% (inactive),16% (inactive)
C=C(C)c1cccc(C(C)(C)NC(=O)Nc2ncccn2)c1,472,-4.3% (inactive),1.6% (inactive),106%,-0.4% (inactive),99.6%,-0.601 (inactive),-1.1e-05 (inactive),0.00622 (inactive),-42.4% (inactive),98.6% (active)
Cc1onc(-c2c(Cl)cccc2Cl)c1C(=O)NCCCN1CCOCC1,618,3.6% (inactive),13.7% (inactive),100%,-48.9% (inactive),84%,-0.47 (inactive),-2.9e-05 (inactive),0.00479 (inactive),9.5% (inactive),10.6% (inactive)
CCc1cccc(NS(=O)(=O)c2c(C)n[nH]c2C)c1,679,-8.8% (inactive),-12.8% (inactive),124%,-135% (inactive),111%,-0.465 (inactive),-1.4e-05 (inactive),0.00614 (inactive),4.66% (inactive),19.7% (inactive)
CCNCCNC(=O)c1c(O)c2ccccc2n(CC)c1=O,289,-1.4% (inactive),-5.8% (inactive),60.8%,29.6% (inactive),99.7%,-0.539 (inactive),-4.3e-05 (inactive),0.0077 (inactive),10% (inactive),13.5% (inactive)
CC1c2nc3ccccc3n2C(CC(=O)NCc2ccccn2)C(=O)N1Cc1ccccc1 (stereo not drawn),678,-3.4% (inactive),-12.5% (inactive),119%,-115% (inactive),119%,-0.505 (inactive),-1.2e-05 (inactive),0.0053 (inactive),15% (inactive),22.6% (inactive)
N#CC1=C(N)Oc2n[nH]c(-c3cccs3)c2C1c1cccs1 (stereo not drawn),562,-15.3% (inactive),4.7% (inactive),99.1%,-80.1% (inactive),113%,-0.396 (inactive),-1.8e-05 (inactive),0.00605 (inactive),13.4% (inactive),17.8% (inactive)
CCOC(=O)C1CCCN(C(=O)c2ccc(CS(=O)(=O)Cc3ccccc3C)o2)C1 (stereo not drawn),419,10.9% (inactive),19.5% (inactive),76.5%,-57.8% (inactive),93.9%,-0.595 (inactive),4.2e-06 (inactive),0.00695 (inactive),-2.6% (inactive),5.13% (inactive)
COC(=O)c1cccc(NC(=O)NC2CCCN2S(=O)(=O)c2ccc(Cl)cc2)c1 (stereo not drawn),612,-16.1% (inactive),2.9% (inactive),101%,-144% (inactive),141%,-0.392 (inactive),-6.9e-05 (inactive),0.00559 (inactive),14% (inactive),20.5% (inactive)
CN(C)CC(=O)N1c2ccccc2CCc2ccc(NC(=O)c3ccc(N)cc3)cc21,555,-15.6% (inactive),3.6% (inactive),95.1%,-115% (inactive),108%,-0.571 (inactive),-5.5e-05 (inactive),0.00297 (inactive),11.3% (inactive),26.6% (inactive)
O=C(NC1CCCC1)c1ccc(S(=O)(=O)N2CCCC2)cc1,452,-8% (inactive),1.5% (inactive),104%,-93.7% (inactive),120%,-0.344 (inactive),-1.7e-05 (inactive),0.0102 (inactive),-19.5% (inactive),-26.9% (inactive)
CNC(=O)CN(c1cc(C)ccc1OC)S(=O)(=O)c1ccc(C)cc1,317,5% (inactive),-22% (inactive),107%,6.9% (inactive),105%,-0.563 (inactive),-1.4e-05 (inactive),0.00434 (inactive),5.72% (inactive),6.94% (inactive)
Cc1cc2c(c(=O)n1CCN(C)C)C(c1ccncc1)C(C#N)=C(N)O2 (stereo not drawn),552,7.7% (inactive),5% (inactive),102%,-74% (inactive),155%,-0.484 (inactive),-1.3e-05 (inactive),0.00498 (inactive),5.86% (inactive),8.13% (inactive)
CCOC(=O)C1CCN(C(=O)Nc2ccc(Cl)cc2Cl)CC1,262,0% (inactive),25.3% (inactive),89.6%,-16.8% (inactive),80.6%,-0.463 (inactive),-4.6e-05 (inactive),0.00434 (inactive),14% (inactive),1.16% (inactive)
Nc1nnc(SCC(=O)N2CCc3ccccc32)n1-c1ccccc1,449,-3.6% (inactive),-2% (inactive),94.9%,-79.9% (inactive),111%,-0.542 (inactive),-4.3e-05 (inactive),0.00439 (inactive),17.7% (inactive),27.2% (inactive)
